The nature of experiment [1]: Ratio is the compound /control(SH level in liver). In kind it is functional, Mus musculus. In short, it runs like this: (§1)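 Same dosing: 10 μmol po daily for 3 days in cottonseed oil/10% ethanol, vehicle controls, tissues taken 24 h after the last dose. Homogenate (phosphate pH 7.5) used at once. Ellman method: equal volume 4% sulfosalicylic acid, then supernatant plus 9 volumes of 0.1 mM DTNB in 0.1 M phosphate pH 8.0. Read spectrophotometrically. Units µmol SH/g tissue, mean ± SD; ratio = treated/control.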

The target in experiment [2] is T1, Glutathione S-transferase Mu 1 (Mus musculus) (UniProt P10649).
T1 sequence (whole entry): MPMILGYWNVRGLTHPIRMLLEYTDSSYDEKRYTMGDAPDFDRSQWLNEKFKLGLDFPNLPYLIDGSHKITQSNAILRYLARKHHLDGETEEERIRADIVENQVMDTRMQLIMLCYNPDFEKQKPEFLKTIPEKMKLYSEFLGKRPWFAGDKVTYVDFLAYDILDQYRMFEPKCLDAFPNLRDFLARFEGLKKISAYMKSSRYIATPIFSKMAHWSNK
The experiment in a line: GST activity in the cytosols of the lung of ICR/Ha mice was determined by using 1-Chloro-2,4-dinitrobenzene as the substrate. In kind it is functional. In outline:
(§2)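 Mice (6-8 wk, groups of 4-5, semipurified diet) dosed po once daily for 3 days with 10 μmol in 0.2 mL cottonseed oil/10% ethanol. Vehicle-only controls. Killed 24 h after the last dose. Tissue homogenized in phosphate buffer pH 7.5, then spun at 100000g for 1 h to give cytosol. CDNB conjugation read at 340 nm, 30 °C, pH 6.5 phosphate, 5 mM GSH, 1 mM CDNB. Units µmol/min/mg protein, mean ± SD; ratio = treated/control.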

Experiment [3] addresses T1, Glutathione S-transferase Mu 1 (Mus musculus). The experiment in a line: GST activity in the cytosols of liver of ICR/Ha mice, using 1-Chloro-2,4-dinitrobenzene as substrate. In kind it is functional, tissue-based. In short, it runs like this: as §2
Experiment [4] shares this target. Briefly: Ratio is the compound /control(Specific activity in forestomach). The class given is functional, tissue-based. The settings on record: Stomach. In short, it runs like this:
as §2

Experiment [5] has the same target. Briefly: Ratio is the compound /control(Specific activity in small bowel mucosa(GST)). The class given is functional. In outline: as §2
The target is the same in experiment [6]. The experiment in a line: GST activity in the cytosols of small bowel mucosa of ICR/Ha mice was determined by using 1-Chloro-2,4-di nitrobenzene as the substrate. The class given is functional. In short, it runs like this: as §2
Experiment [7] has the same target. Briefly: GST activity in the cytosols of the forestomach of ICR/Ha mice was determined by using 1-Chloro-2,4-dinitrobenzene as the substrate. In kind it is functional, tissue-based. Particulars: Stomach. In outline: as §2
Experiment [8] is filed under the species Mus musculus. Briefly: Ratio is the compound /control(SH in small bowel mucosa). The class given is functional. In outline: as §1
Experiment [9] addresses T1, Glutathione S-transferase Mu 1 (Mus musculus). Briefly: Ratio is the compound /control(Specific activity in liver(GST)). In kind it is functional, tissue-based. In short, it runs like this: as §2
Experiment [10] in a line: Tissue acid-soluble sulfhydryl levels of liver of ICR/Ha mice. In kind it is functional, Mus musculus. In short, it runs like this: as §1
For experiment [11], the species on record is Mus musculus. Briefly: Tissue acid-soluble sulfhydryl levels of small bowel mucosa of ICR/Ha mice. In kind it is functional. In outline:
as §1

The target in experiment [12] is T1, Glutathione S-transferase Mu 1 (Mus musculus). Briefly: Ratio is the compound /control(Specific activity in lung). In kind it is functional. In short, it runs like this:
as §2

The species named for experiment [13] is Mus musculus. The experiment in a line: GST activity in the cytosols of small bowel mucosa of ICR/Ha mice was determined by using 1-Chloro-2,4-dinitrobenzene as the substrate. The class given is functional. In outline: as §2
For experiment [14], the species on record is Mus musculus. Briefly: Tissue acid-soluble sulfhydryl levels of small bowel mucosa of ICR/Ha mice. The class given is functional. In outline: as §1
Experiment [15] can be described thus: Tissue acid-soluble sulfhydryl levels of liver of ICR/Ha mice. The class given is functional, Mus musculus. In outline:
as §1

The species entered for experiment [16] is Mus musculus. The experiment in a line: GST activity in the cytosols of small bowel mucosa of ICR/Ha mice was determined by using 1-Chloro-2,4-di nitrobenzene as the substrate. The class given is functional. In outline:
as §2

The values below come from ChEMBL document CHEMBL1123806, “Effects of derivatives of kahweol and cafestol on the activity of glutathione S-transferase in mice” (1987).

Structures are written as SMILES.

With `CC(=O)OC1C[C@@]23CCC4c5ccoc5CC[C@@]4(C)C2CCC1C3` (some centres not stated), the Ratio in experiment [1] was determined as 1.8; in experiment [4] it was 1.1; in [5] it was 5.1; in experiment [8] it was 1.5; in experiment [9] it was 1.3; in experiment [12], 1.1. Further, the Specific activity (uM min-1 (mg of protein)-1) in experiment [2] is 0.29; in [3] it was 2.24; in experiment [6], 1.83; in experiment [7] it was 0.83. In addition, the SH level is 13.3 µM/g in experiment [10] and 8.3 µmol/g in [11].
`C[C@@]12CCC3=C(CCO3)C1CC[C@@]13CC(CCC12)[C@@](O)(CO)C3` (some centres not stated): the Ratio came out at 1.18 in experiment [1], 1.1 in experiment [5], 1.1 in experiment [8] and 1.04 in [9]. The Specific activity (uM min-1 (mg of protein)-1) in experiment [3] stood at 1.22. Besides, the Specific activity in experiment [13] is 0.42 uM min-1 (mg of protein)-1. Besides, the SH level was 11.9 µM/g in experiment [10] and 6.5 µmol/g in experiment [11].
For the molecule `CC(=O)OC[C@@]1(O)C[C@@]23CC[C@@H]4c5ccoc5CC[C@@]4(C)[C@@H]2CC[C@@H]1C3` [CAFESTOL ACETATE], the Ratio in [1] was 1.41; in [5] it was 7.5; in experiment [8], 2; in experiment [9], 2.74. This molecule also returned a Specific activity (uM min-1 (mg of protein)-1) in [3] of 3.24. In addition, the Specific activity in [13] is given as 3 uM min-1 (mg of protein)-1. Moreover, the SH level in [10] was 14.3 µM/g; in experiment [11] it was 12 µmol/g.
`C[C@@]12C=Cc3occc3C1CC[C@]13CC(O)C(CCC12)C3` (some centres not stated): the Ratio amounted to 1.1 in experiment [1]; 1.5 in experiment [4]; 5.7 in experiment [5]; 1.7 in [8]; 2.5 in experiment [9]; 0.8 in experiment [12]. The Specific activity (uM min-1 (mg of protein)-1) in experiment [2] turned out to be 0.23; in experiment [3], 3.57; in [6], 1.72; in experiment [7] it was 1.01. Besides, the SH level was 10.9 µmol/g in experiment [14] and 9.5 µM/g in experiment [15].
`C[C@@]12C=Cc3occc3C1CC[C@]13CC(=O)C(CCC12)C3` (some centres not stated): the Ratio was found to be 1.3 in experiment [1]; 1.6 in experiment [4]; 6.1 in [5]; 1.6 in [8]; 2.6 in experiment [9]; 1 in [12]. Further, the Specific activity (uM min-1 (mg of protein)-1) in experiment [2] turned out to be 0.28; in experiment [3] it was 3.67; in experiment [6] it was 1.84; in experiment [7] it was 1.05. Further, the SH level in experiment [10] was found to be 11.8 µM/g; in [11], 10.4 µmol/g.
Regarding `C[C@@]12CCc3occc3C1CC[C@]13CCC(CCC12)C3` (some centres not stated), the Ratio in experiment [1] was determined as 1.7; in [4] it was 1.1; in experiment [5] it was 2.6; in [8] it was 1.6; in experiment [9], 1.6; in [12], 1.3. In addition, the Specific activity (uM min-1 (mg of protein)-1) in experiment [2] came to 0.33; in [3], 2.62; in experiment [7], 0.85. The Specific activity in [16] is 0.95 uM min-1 (mg of protein)-1. For the same molecule, the SH level in [14] amounted to 8.4 µmol/g; in experiment [10] it was 13 µM/g.
For the molecule `CC1(O)C[C@@]23CCC4c5ccoc5C=C[C@@]4(C)C2CCC1C3` (some centres not stated), the Ratio in experiment [1] is 0.9; in [4], 1.4; in experiment [5], 4.5; in experiment [8] it was 1.2; in [9] it was 1.8; in [12], 0.8. The Specific activity (uM min-1 (mg of protein)-1) in experiment [2] was determined as 0.24; in [3] it was 2.59; in experiment [6], 1.34; in experiment [7] it was 0.92. The values for the SH level in experiment [14] and in [15] were 7.7 µmol/g and 8.3 µM/g, respectively.
With `C[C@@]12CCc3occc3C1CC[C@@]13CC(CCC12)C(O)(CO)C3` (some centres not stated), the Ratio in experiment [1] stood at 2; in experiment [4], 1.2; in experiment [5], 3.8; in experiment [8] it was 1.5; in experiment [9], 2; in experiment [12], 1. The Specific activity (uM min-1 (mg of protein)-1) in experiment [2] was found to be 0.26; in [3] it was 3.35; in experiment [6], 1.36; in experiment [7], 0.91. Besides, the SH level was 14.9 µM/g in experiment [10] and 7.9 µmol/g in [11].
`CC(=O)OC1C[C@@]23CCC4c5ccoc5C=C[C@@]4(C)C2CCC1C3` (some centres not stated): the Ratio in experiment [1] was found to be 1.1; in experiment [4] it was 1.4; in [5] it was 6.9; in experiment [8] it was 1.7; in experiment [9], 2.6; in experiment [12], 1. For the same molecule, the Specific activity (uM min-1 (mg of protein)-1) amounted to 0.3 in [2], 3.68 in experiment [3], 2.06 in [6] and 0.94 in experiment [7]. Also, the SH level in experiment [14] amounted to 10.8 µmol/g; in experiment [15], 10.1 µM/g.
Consider `C[C@@]12C=Cc3occc3C1CC[C@@]13CC(CCC12)C(O)(CO)C3` (some centres not stated), for which the Ratio in experiment [1] is 1.5; in [4], 2.1; in experiment [5] it was 7.3; in experiment [8], 2.1; in [9], 3; in experiment [12] it was 1. In addition, the Specific activity (uM min-1 (mg of protein)-1) in experiment [2] is 0.29; in [3], 4.3; in experiment [6], 2.21; in experiment [7], 1.4. Moreover, the SH level came out at 13 µM/g in [10] and 13.1 µmol/g in experiment [11].
As for `C[C@@]12CCc3occc3C1CC[C@]13CC(=O)C(CCC12)C3` (some centres not stated), the Ratio in experiment [1] amounted to 1.8; in [4], 1.2; in experiment [5], 5.7; in [8], 1.9; in experiment [9], 1.7; in [12], 1.1. For the same molecule, the Specific activity (uM min-1 (mg of protein)-1) amounted to 0.29 in experiment [2], 2.85 in experiment [3], 2.06 in experiment [6] and 0.88 in [7]. In addition, the SH level in experiment [10] was 13.3 µM/g; in experiment [11], 10.3 µmol/g.
As to `CC(=O)OC[C@@]1(O)C[C@@]23CCC4C5=C(CC[C@@]4(C)C2CCC1C3)OCC5` (some centres not stated), the Ratio in experiment [1] amounted to 1.55; in experiment [5] it was 1; in experiment [8], 1.2; in [9], 1.08. This molecule also had a Specific activity (uM min-1 (mg of protein)-1) in [3] of 1.27. Moreover, in experiment [13], the Specific activity is listed as 0.41 uM min-1 (mg of protein)-1. The values for the SH level in experiment [10] and in experiment [11] were 15.6 µM/g and 7.1 µmol/g, respectively.
